*1 amine or outer side, *2 acyl side, *3 side chain or, on linkers, in order; H or OH if unused. Where a SMILES comes first, the peptide text is derived from it. Side-chain parts run from the residue outwards. The star is where a group is joined. 3Abz = Nc1cccc(C(=O)O)c1; X4 = CC(=O)c1cccc(N*)c1; Boc = CC(C)(C)OC(=O)*; X7 = Clc1cccc(N*)c1Cl; CO = O=C([*:1])[*:2]; NHPh = c1ccc(N*)cc1
Experiments:
[1] = molecular target: T1, Cholecystokinin receptor type A (Cavia porcellus, UniProt Q63931); experiment: Binding affinity towards cholecystokinin type A receptor in guinea pig pancreas by using [125I]BH-CCK-8 as radioligand; assay type: tissue-based
T1 sequence (Q63931 whole entry): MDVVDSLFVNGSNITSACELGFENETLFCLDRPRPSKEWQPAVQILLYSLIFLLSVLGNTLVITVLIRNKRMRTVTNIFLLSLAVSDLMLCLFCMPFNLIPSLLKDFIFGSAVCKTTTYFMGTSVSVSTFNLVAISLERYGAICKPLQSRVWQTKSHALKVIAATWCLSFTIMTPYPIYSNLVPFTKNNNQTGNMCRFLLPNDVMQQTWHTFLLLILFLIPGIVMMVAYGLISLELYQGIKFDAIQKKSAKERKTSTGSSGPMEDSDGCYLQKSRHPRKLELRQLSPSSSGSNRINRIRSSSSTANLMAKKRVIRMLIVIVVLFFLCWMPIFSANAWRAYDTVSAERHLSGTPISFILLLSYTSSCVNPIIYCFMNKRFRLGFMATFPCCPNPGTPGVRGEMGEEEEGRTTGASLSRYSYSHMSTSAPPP
How it was run: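 Radioligand displacement of [125I]Bolton-Hunter CCK-8, guinea pig pancreas (CCK-A) or cortex (CCK-B) membranes. […] Each determination was run in duplicate with <5% sample variability. Means ±SE are given where there were three or more determinations.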

Cavia porcellus [2] = species on record: Cavia porcellus; experiment: The compound was tested for effective concentration for amylase release in guinea pig pancreatic Acini; assay type: functional
How it was run: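 Amylase release from guinea pig pancreatic acini. […] Each determination was run in duplicate with <5% sample variability. Means ±SE are given where there were three or more determinations.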

Cavia porcellus [3] = species on record: Cavia porcellus; experiment: Percentage response in phosphoinositide hydrolysis relative to maximal response elicited by CCK-8 in guinea pig pancreatic acini; assay type: functional
How it was run: (§1)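 Guinea pig pancreatic acini, phosphoinositide hydrolysis. […] Efficacy is expressed as % of the maximal response elicited by CCK-8. Each determination was run in duplicate with <5% sample variability. Means ±SE are given for three or more determinations.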

[4] = Selectivity ratio of IC50 measured in guinea pig cortex to that of IC50 for guinea pig pancreas; conditions: Cavia porcellus
[5] = molecular target: Gastrin/cholecystokinin type B receptor (Cavia porcellus); experiment: Binding affinity towards cholecystokinin type B receptor in guinea pig cortex by using [125I]BH-CCK-8 as radioligand
Cavia porcellus [6] = species on record: Cavia porcellus; experiment: Effective concentration for hydrolysis of phosphoinositide in guinea pig pancreatic Acini; assay type: functional; how it was run: as §1

IC50 [1] [nM]	EC50 (Cavia porcellus [2]) [nM]	Selectivity [4]	IC50 [5] [nM]	EC50 (Cavia porcellus [6]) [nM]	Compound	Max response (Cavia porcellus [3]) [%]
26	2.7	54			COC(=O)c1cccc(NC(=O)NCCCC[C@H](NC(=O)[C@H](Cc2c[nH]c3ccccc23)NC(=O)OC(C)(C)C)C(=O)N[C@@H](CC(=O)O)C(=O)N[C@@H](Cc2ccccc2)C(N)=O)c1 (Boc-WK([CO-3Abz-OMe])DF-NH2)	88
19	5.2				CC(=O)c1cccc(NC(=O)NCCCC[C@H](NC(=O)[C@H](Cc2c[nH]c3ccccc23)NC(=O)OC(C)(C)C)C(=O)N[C@@H](CC(=O)O)C(=O)N[C@@H](Cc2ccccc2)C(N)=O)c1 (Boc-WK([CO-X4])DF-NH2)	95
4.5		670			CC(C)(C)OC(=O)N[C@@H](Cc1c[nH]c2ccccc12)C(=O)N[C@@H](CCCCNC(=O)Nc1cccc(Cl)c1Cl)C(=O)N[C@@H](CC(=O)O)C(=O)N[C@@H](Cc1ccccc1)C(N)=O (Boc-WK([CO-X7])DF-NH2)	
		42	1100	53	CC(C)(C)OC(=O)N[C@@H](Cc1c[nH]c2ccccc12)C(=O)N[C@@H](CCCCNC(=O)Nc1ccccc1)C(=O)N[C@@H](CC(=O)O)C(=O)N[C@@H](Cc1ccccc1)C(N)=O (Boc-WK([CO-NHPh])DF-NH2)	96

— ChEMBL document CHEMBL1125209, “Boc-CCK-4 derivatives containing side-chain ureas as potent and selective CCK-a receptor agonists” (J Med Chem, 1991)
